Data taken from ChEMBL document CHEMBL3243949, “Discriminant--analytical investigation on the structural dependence of hyperglycemic and hypoglycemic activity in a series of substituted o-toluenesulfonylthioureas and o-toluenesulfonylureas” (1979).

test system: Rattus norvegicus; test: Hypoglycemic activity in rat assessed as blood glucose level per 100 ml at 70 mg/kg, ip after 90 mins; format: functional; conditions: route intraperitoneal
How it was run: (§1)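 Narcotized rats, six per experiment; blood sugar measured before and 90 min after intraperitoneal dosing (70 and 100 mg/kg used in study). Glucose determined by o-toluidine reaction in acid medium. Values are mean of six rats ± 2 s. Classed hyper- or hypoglycemic by Student's t test, before vs after, when α < 0.01.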

Row | Compound | Activity [mg]
1 | COc1ccc(S(=O)(=O)NC(=O)NCc2ccccc2)c(C)c1 | 104
2 | CCCCNC(=O)NS(=O)(=O)c1ccc(OCC)cc1C | 114
3 | CCCCNC(=O)NS(=O)(=O)c1ccc(OCCC)cc1C | 130
4 | CCCCOc1ccc(S(=O)(=O)NC(=S)NC)c(C)c1 | 77
5 | CCCCCOc1ccc(S(=O)(=O)NC(=S)NCCCC)c(C)c1 | 129
6 | CCCCNC(=O)NS(=O)(=O)c1ccc(NC(C)=O)cc1C | 112
7 | COc1ccc(S(=O)(=O)NC(=S)NCc2ccccc2)c(C)c1 | 97
8 | CCCCNC(=S)NS(=O)(=O)c1ccc(OCC)cc1C | 99
9 | CCCCNC(=S)NS(=O)(=O)c1ccc(NC(C)=O)cc1C | 116
10 | CCCCNC(=O)NS(=O)(=O)c1ccc(C)cc1C | 102
11 | CCCCNC(=S)NS(=O)(=O)c1ccc(C)cc1C | 119

test system: Rattus norvegicus; test: Effect on blood glucose level per 100 ml in rat at 70 mg/kg, ip after 90 mins; format: functional; conditions: route intraperitoneal; how it was run: as §1

Row | Compound | Activity [mg]
12 | CCCCNC(=O)NS(=O)(=O)c1ccc(OC)cc1C | 114

test system: Rattus norvegicus; test: Hyperglycemic activity in rat assessed as blood glucose level per 100 ml at 70 mg/kg, ip after 90 mins; format: functional; conditions: route intraperitoneal; how it was run: as §1

Row | Compound | Activity [mg]
13 | CNC(=O)NS(=O)(=O)c1ccc(OC)cc1C | 142
14 | CCNC(=O)NS(=O)(=O)c1ccc(OC)cc1C | 135
15 | CCCNC(=O)NS(=O)(=O)c1ccc(OC)cc1C | 135
16 | CCCNC(=S)NS(=O)(=O)c1ccc(OC)cc1C | 153
17 | COc1ccc(S(=O)(=O)NC(N)=O)c(C)c1 | 97
18 | CCOc1ccc(S(=O)(=O)NC(N)=O)c(C)c1 | 103
19 | CCCCNC(=S)NS(=O)(=O)c1ccc(OCCC)cc1C | 160
20 | CCCCOc1ccc(S(=O)(=O)NC(=O)NC)c(C)c1 | 96
21 | CCCCNC(=O)NS(=O)(=O)c1ccc(OCCCC)cc1C | 113
22 | CCCCCOc1ccc(S(=O)(=O)NC(=O)NCCCC)c(C)c1 | 79
